# Active and inactive are the calls of the source. No cut-off for these calls is given here.
# How the values were obtained:
# [1] = biological target: T1, Transcriptional activator protein LasR (Pseudomonas aeruginosa (strain ATCC 15692 / PAO1 / 1C / PRS 101 / LMG12228)) (UniProt P25084); experiment: Antagonist activity at Pseudomonas aeruginosa LasR expressed in Escherichia coli BL21 DE3 at 100 uM after 4 to 6 hrs by GFP reporter gene assay relative to Br-HSL
# T1 sequence (whole entry): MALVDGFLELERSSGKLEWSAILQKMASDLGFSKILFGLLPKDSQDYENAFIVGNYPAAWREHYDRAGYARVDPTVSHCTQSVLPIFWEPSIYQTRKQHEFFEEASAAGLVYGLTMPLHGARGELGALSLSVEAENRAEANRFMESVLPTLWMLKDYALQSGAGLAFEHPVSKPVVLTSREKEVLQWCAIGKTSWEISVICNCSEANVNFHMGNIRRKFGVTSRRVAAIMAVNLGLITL
# Procedure, shortened: (§1)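 GFP-based LasR antagonist bioassay. IC50 is the mean of triplicate runs, range as 95% confidence interval. Percent inhibition of GFP is measured at 100 μM relative to Br-HSL positive control, which is set at 100% inhibition.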
# [2] = Antagonist activity at Pseudomonas aeruginosa LasR expressed in Escherichia coli BL21 DE3 after 4 to 6 hrs by GFP reporter gene assay; procedure, shortened: as §1
# [3] = biological target: T1, Transcriptional activator protein LasR (Pseudomonas aeruginosa (strain ATCC 15692 / PAO1 / 1C / PRS 101 / LMG12228)); experiment: Irreversible antagonist activity at Pseudomonas aeruginosa LasR expressed in Escherichia coli BL21 DE3 at 10 to 50 uM after 4 to 6 hrs by GFP reporter gene assay in presence of LasR agonist 3-oxo-C12HSL
# Procedure, shortened: (§2)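 Competition format of the GFP LasR bioassay: antagonist held at a fixed concentration while a dose-response curve of native agonist 3-oxo-C12 HSL is run; the maximal activation and the curve are compared.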
# [4] = biological target: T2, Transcriptional activator protein LasR (Pseudomonas aeruginosa (strain ATCC 15692 / PAO1 / 1C / PRS 101 / LMG12228), UniProt P25084); experiment: Agonist activity at Pseudomonas aeruginosa LasR
# T2 sequence (P25084 whole entry): T1 sequence (whole entry)
# [5] = biological target: T1, Transcriptional activator protein LasR (Pseudomonas aeruginosa (strain ATCC 15692 / PAO1 / 1C / PRS 101 / LMG12228)); experiment: Antagonist activity at LasR in Pseudomonas aeruginosa PA14 assessed as inhibition of static biofilm formation after 48 hrs by crystal violet staining
# Procedure, shortened: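 Static PA14 cultures; 48 h biofilms quantified by crystal violet staining, absorbance at 550 nm.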
# [6] = biological target: T1, Transcriptional activator protein LasR (Pseudomonas aeruginosa (strain ATCC 15692 / PAO1 / 1C / PRS 101 / LMG12228)); experiment: Antagonist activity at LasR in Pseudomonas aeruginosa PA14 assessed as inhibition of static biofilm thickness grown in rich media at 12.5 to 25 uM after 36 hrs SYTO-9 nucleic acid staining-based confocal microscopic analysis
# [7] = biological target: T1, Transcriptional activator protein LasR (Pseudomonas aeruginosa (strain ATCC 15692 / PAO1 / 1C / PRS 101 / LMG12228)); experiment: Antagonist activity at LasR in Pseudomonas aeruginosa PAO1 assessed as decrease in pyocyanin level in extracted and acidified cell-free supernatants after 12 hrs
# Procedure, shortened: (§3)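 Cell-free culture supernatants undergo a pyocyanin-selective extraction and acidification, then absorbance is read at 520 nm.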
# [8] = biological target: T1, Transcriptional activator protein LasR (Pseudomonas aeruginosa (strain ATCC 15692 / PAO1 / 1C / PRS 101 / LMG12228)); experiment: Antagonist activity at LasR in Pseudomonas aeruginosa PA14 assessed as inhibition of overall static biofilm biomass grown in rich media after 36 hrs SYTO-9 nucleic acid staining-based confocal microscopic analysis
# Procedure, shortened: (§4)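 PA14 biofilms grown 36 h in Luria broth, stained with SYTO-9 and imaged by confocal fluorescence microscopy. Biomass and thickness are computed from the images. Images are taken in duplicate and imaging is repeated three times.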
# [9] = biological target: T1, Transcriptional activator protein LasR (Pseudomonas aeruginosa (strain ATCC 15692 / PAO1 / 1C / PRS 101 / LMG12228)); experiment: Irreversible antagonist activity at Pseudomonas aeruginosa LasR expressed in Escherichia coli BL21 DE3 at 10 to 100 uM after 4 to 6 hrs by GFP reporter gene assay in presence of LasR agonist 3-oxo-C12HSL; procedure, shortened: as §2
# [10] = biological target: T1, Transcriptional activator protein LasR (Pseudomonas aeruginosa (strain ATCC 15692 / PAO1 / 1C / PRS 101 / LMG12228)); experiment: Antagonist activity at LasR in Pseudomonas aeruginosa PA14 assessed as inhibition of overall static biofilm morphology grown in rich media at 12.5 to 25 uM after 36 hrs SYTO-9 nucleic acid staining-based confocal microscopic analysis
# [11] = biological target: T1, Transcriptional activator protein LasR (Pseudomonas aeruginosa (strain ATCC 15692 / PAO1 / 1C / PRS 101 / LMG12228)); experiment: Antagonist activity at LasR in Pseudomonas aeruginosa PAO1 assessed as decrease in pyocyanin level in cell-free supernatants after 12 hrs
# Procedure, shortened: (§5)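 Cell-free supernatants from PAO1 or PA14 cultures. Pyocyanin is read directly as absorbance at 695 nm, in triplicate. Cell density is read at A600 in parallel.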
# Pseudomonas aeruginosa [12] = experiment: Effect on growth of Pseudomonas aeruginosa PAO1 at 12.5 to 25 uM; assay type: organism-based; settings: in vivo
# Procedure, shortened: (§6)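 Growth of PAO1 and PA14 in the pyocyanin cultures is followed by cell density at A600.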
# [13] = biological target: T1, Transcriptional activator protein LasR (Pseudomonas aeruginosa (strain ATCC 15692 / PAO1 / 1C / PRS 101 / LMG12228)); experiment: Antagonist activity at LasR in Pseudomonas aeruginosa PA14 assessed as decrease in pyocyanin level in extracted and acidified cell-free supernatants after 12 hrs; procedure, shortened: as §3
# Pseudomonas aeruginosa [14] = experiment: Effect on growth of Pseudomonas aeruginosa PA14 at 12.5 to 25 uM; procedure, shortened: as §6
# [15] = biological target: T1, Transcriptional activator protein LasR (Pseudomonas aeruginosa (strain ATCC 15692 / PAO1 / 1C / PRS 101 / LMG12228)); experiment: Antagonist activity at LasR in Pseudomonas aeruginosa PA14 assessed as decrease in pyocyanin level in cell-free supernatants after 12 hrs; procedure, shortened: as §5
# [16] = biological target: T1, Transcriptional activator protein LasR (Pseudomonas aeruginosa (strain ATCC 15692 / PAO1 / 1C / PRS 101 / LMG12228)); experiment: Antagonist activity at LasR in Pseudomonas aeruginosa PA14 assessed as inhibition of static biofilm biomass grown in rich media at 12.5 to 25 uM after 36 hrs SYTO-9 nucleic acid staining-based confocal microscopic analysis
# [17] = biological target: T1, Transcriptional activator protein LasR (Pseudomonas aeruginosa (strain ATCC 15692 / PAO1 / 1C / PRS 101 / LMG12228)); experiment: Antagonist activity at LasR in Pseudomonas aeruginosa PA14 assessed as inhibition of static biofilm thickness grown in rich media after 36 hrs by SYTO-9 nucleic acid staining-based confocal microscopic analysis; procedure, shortened: as §4
# Pseudomonas aeruginosa [18] = experiment: Effect on growth of Pseudomonas aeruginosa up to 200 uM; assay type: organism-based; settings: in vivo
# Procedure, shortened: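 Bacterial growth is monitored by OD600 at concentrations up to 200 μM.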
# [19] = biological target: T2, Transcriptional activator protein LasR; experiment: Agonist activity at Pseudomonas aeruginosa LasR expressed in Escherichia coli BL21 DE3 after 4 to 6 hrs by GFP reporter gene assay
# [20] = biological target: T1, Transcriptional activator protein LasR (Pseudomonas aeruginosa (strain ATCC 15692 / PAO1 / 1C / PRS 101 / LMG12228)); experiment: Non-competitive antagonist activity at Pseudomonas aeruginosa LasR expressed in Escherichia coli BL21 DE3 at 40 to 80 uM after 4 to 6 hrs by GFP reporter gene assay in presence of LasR agonist 3-oxo-C12HSL; procedure, shortened: as §2
structure (smiles),measurement,setting,value
O=C(Cc1cc(Br)cc(Br)c1OC(=O)CCN1C(=O)C=CC1=O)Nc1ccccc1[N+](=O)[O-],inhibition,[1],98%
same,IC50,[2],3.6 µM
same,inhibition,[3],Active
O=C(Oc1c(Br)cc(Br)cc1CNC(=O)c1ccccc1[N+](=O)[O-])c1ccccc1Cl,EC50,[4],0.028 µM
O=C(CCCN1C(=O)C=CC1=O)Oc1c(Br)cc(Br)cc1CNC(=O)c1ccccc1[N+](=O)[O-],inhibition,[5],Dose-dependent effect
same,inhibition,[6],Active
same,inhibition,[7],Dose-dependent effect
same,inhibition,[8],Dose-dependent effect
same,inhibition,[1],101%
same,inhibition,[9],Active
same,IC50,[2],1.5 µM
same,inhibition,[10],Active
same,inhibition,[11],Dose-dependent effect
same,Activity,Pseudomonas aeruginosa [12],Non-toxic
same,inhibition,[13],Dose-dependent effect
same,Activity,Pseudomonas aeruginosa [14],Non-toxic
same,inhibition,[15],Dose-dependent effect
same,inhibition,[16],Active
same,inhibition,[17],Dose-dependent effect
O=C(Cc1cc(Br)cc(Br)c1OC(=O)CCCN1C(=O)C=CC1=O)Nc1ccccc1[N+](=O)[O-],inhibition,[1],30%
same,IC50,[2],78.1 µM
O=C(Cc1cc(Br)cc(Br)c1OC(=O)CCCN=C=S)Nc1ccccc1[N+](=O)[O-],inhibition,[1],69%
same,IC50,[2],148 µM
same,Activity,Pseudomonas aeruginosa [18],Non-toxic
O=C(Cc1cc(Br)cc(Br)c1OC(=O)CN1C(=O)C=CC1=O)Nc1ccccc1[N+](=O)[O-],inhibition,[1],56%
same,IC50,[2],86.8 µM
O=C(Cc1ccc(Br)cc1)N[C@H]1CCOC1=O,IC50,[2],16.4 µM
O=C(CCl)NCCC(=O)Oc1c(Br)cc(Br)cc1CC(=O)Nc1ccccc1[N+](=O)[O-],inhibition,[1],79%
same,IC50,[2],99.5 µM
O=C(CCN1C(=O)C=CC1=O)Oc1c(Br)cc(Br)cc1CNC(=O)c1ccccc1[N+](=O)[O-],inhibition,[1],32%
same,IC50,[2],51.9 µM
O=C(Cc1cc(Br)cc(Br)c1OC(=O)CCN1C(=O)CCC1=O)Nc1ccccc1[N+](=O)[O-],EC50,[19],0.0036 µM
same,IC50,[2],> 100 µM
O=C(Cc1cc(Br)cc(Br)c1OCCCN=C=S)Nc1ccccc1[N+](=O)[O-],inhibition,[1],55%
same,IC50,[2],> 200 µM
same,Activity,Pseudomonas aeruginosa [18],Non-toxic
O=C(Cc1cc(Br)cc(Br)c1OCCCCN=C=S)Nc1ccccc1[N+](=O)[O-],inhibition,[1],61%
same,IC50,[2],145 µM
same,Activity,Pseudomonas aeruginosa [18],Non-toxic
same,inhibition,[20],Active
O=C(CCl)NCC(=O)Oc1c(Br)cc(Br)cc1CC(=O)Nc1ccccc1[N+](=O)[O-],inhibition,[1],91%
same,IC50,[2],73.8 µM
O=C(CCCN=C=S)Oc1c(Br)cc(Br)cc1CNC(=O)c1ccccc1[N+](=O)[O-],inhibition,[1],26%
same,IC50,[2],> 200 µM
same,Activity,Pseudomonas aeruginosa [18],Non-toxic
O=C(CCCN1C(=O)CCC1=O)Oc1c(Br)cc(Br)cc1CNC(=O)c1ccccc1[N+](=O)[O-],EC50,[19],0.119 µM
same,IC50,[2],> 100 µM
